Published values collected from several papers.
Lines come from different studies, so protocols differ.

`COc1ccc(NC(=O)N2CCCCN3[C@H](CN(C)C)[C@H](c4ccc(C#Cc5ccccc5)cc4)[C@@H]3C2)cc1` gave a CC50 of 6.08 µM (HepG2; cell growth or viability, ATP luminescence; 72 h).
`N#C[C@@]1(n2ccc(N)nc2=O)O[C@H](CO)[C@@H](O)[C@H]1O` has a CC50 of 99.5 µM (Huh-7; cell growth or viability).
For `CC(C)CC(=O)OC[C@H]1O[C@@](C#N)(c2ccc3c(N)ncnn23)[C@H](O)[C@@H]1O`, the half-life was 7.93 min (metabolic stability; human, plasma; 5 µM).
`CC(C)=CCC[C@](C)(O[C@@H]1O[C@H](CO)[C@@H](O)[C@H](O)[C@H]1O)[C@H]1CC[C@]2(C)[C@@H]1[C@H](O)C[C@@H]1[C@@]3(C)CC[C@H](O)C(C)(C)[C@@H]3CC[C@]12C` gave an MRT of 510 min (mouse, plasma; intravenous, 2 mg/kg).
`CC(=O)c1c(C)c2cnc(Nc3ccc(C4CCN(CCS(C)(=O)=O)CC4)cn3)nc2n(C2CCCC2)c1=O` gave a half-life of 28.6 min (metabolic stability; human, liver microsomes).
`Cc1[nH]c(C)c(S(=O)(=O)Nc2ccc(S(F)(F)(F)(F)F)c(Cl)c2)c1C(=O)N1CCC(F)(F)C1` has a half-life of 13 min (metabolic stability; human, liver microsomes).
With `CCOC(=O)c1c(NC(=O)CNC(C)C)sc2c1CCCCC2` the MRT(0-inf) was 247 min (male mouse, plasma; intraperitoneal, 100 mg/kg, single dose).
The CC50 of `CC(C)(C)[C@H](NC(=O)C(F)(F)F)C(=O)N1C[C@H]2[C@@H]([C@H]1C(=O)N[C@H](C#N)C[C@@H]1CCNC1=O)C2(C)C` is reported as over 100 µM (Huh-7; cell growth or viability).
`c1ccc2c(c1)[I+]c1ccccc1-2` gave a CC50 of 1.28 µM (HepG2; cell growth or viability, ATP luminescence; 72 h).
`CC(C)[C@]12O[C@H]1[C@@H]1O[C@]13[C@]1(O[C@H]1C[C@H]1C4=C(CC[C@@]13C)C(=O)OC4)[C@@H]2O` has an MRT of 28.8 min (SCID mouse, plasma; intravenous, 0.6 mg/kg).
The MRT of `CC[C@H](C)[C@H](NC(=O)[C@H](Cc1ccccc1)NC(=O)[C@H](CCC(=O)O)NC(=O)[C@H](CCCCN)NC(=O)[C@H](C)NC(=O)[C@H](C)NC(=O)[C@H](CCC(N)=O)NC(=O)CNC(=O)[C@H](CCC(=O)O)NC(=O)[C@H](CC(C)C)NC(=O)[C@H](Cc1ccc(O)cc1)NC(=O)[C@H](CO)NC(=O)[C@H](CO)NC(=O)[C@@H](NC(=O)[C@H](CC(=O)O)NC(=O)[C@H](CO)NC(=O)[C@@H](NC(=O)[C@H](Cc1ccccc1)NC(=O)[C@@H](NC(=O)CNC(=O)[C@H](CCC(=O)O)NC(=O)[C@H](C)NC(=O)N(N)Cc1c[nH]cn1)[C@@H](C)O)[C@@H](C)O)C(C)C)C(=O)N[C@@H](C)C(=O)N[C@@H](Cc1c[nH]c2ccccc12)C(=O)N[C@@H](CC(C)C)C(=O)N[C@H](C(=O)N[C@@H](CCCNC(=N)N)C(=O)NCC(=O)N[C@@H](CCCNC(=N)N)C(=O)NCC(=O)O)C(C)C` is reported as 8.4 min (male CD-1 mouse, plasma; intravenous, 1 mg/kg, single dose).
